We go through 2 compounds from publication PMC11342405 (Bioorganic & medicinal chemistry, 2024).

One assay concerns HEK-293 cells. The assay is described as follows: Anti-proliferative MTT assay, non-cancerous HEK-293 cells. In kind it is cell-based. To be noted: Homo sapiens, HEK293, 72 h, read-out: HEK-293 IC50. In outline: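 HEK-293 cells grown in DMEM with 10% FBS and 1% penicillin/streptomycin, seeded at 2.5 x 10^4 cells/well and allowed 24 h before dosing. Compound (DMSO stock) given at increasing concentrations for 72 h at 37 °C, 5% CO2. MTT (5.4 mg/mL dye solution) was added for 3 h, formazan dissolved in DMSO, and absorbance read at 570 nm. Replicates 6-8; IC50 derived from concentration-response data.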

Assay [1] addresses T1, gankyrin (Homo sapiens, UniProt O75832).
T1 sequence (O75832 1-226): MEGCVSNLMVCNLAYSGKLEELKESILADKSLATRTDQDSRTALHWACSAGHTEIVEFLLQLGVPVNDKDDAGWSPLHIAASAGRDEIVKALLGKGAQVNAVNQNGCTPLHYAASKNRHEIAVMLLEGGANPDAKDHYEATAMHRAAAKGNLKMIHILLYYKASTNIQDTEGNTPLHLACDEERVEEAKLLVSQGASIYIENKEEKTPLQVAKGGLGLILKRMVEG
The assay is described as follows: Circular dichroism of gankyrin. To be noted: 10 μM gankyrin, 1-100 μM compound, 25 °C. In kind it is binding. In outline:
(§1)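 Recombinant His-tagged protein was expressed in E. coli LOBSTR BL21(DE3) (0.5 mM IPTG, 37 °C, 16 h) and Ni-affinity purified. The tag was removed with TEV, followed by a second HisTrap pass and gel filtration if needed. 10 μM protein in 25 mM Tris, 50 mM NaCl, pH 7.4, alone or with 1, 10 or 100 μM compound. Spectra 195–260 nm in a 1 mm quartz cuvette, six accumulations, 25 °C; α-helical content monitored; triplicate samples.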

Another assay has as its target T2, ANKRA2 (Homo sapiens, UniProt Q9H9E1).
T2 sequence (Q9H9E1 152-313 limits assumed): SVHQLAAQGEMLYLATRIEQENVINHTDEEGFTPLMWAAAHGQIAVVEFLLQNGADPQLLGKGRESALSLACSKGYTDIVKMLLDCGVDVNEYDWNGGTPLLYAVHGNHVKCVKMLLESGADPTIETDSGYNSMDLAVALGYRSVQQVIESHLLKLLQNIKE
The assay is described as follows: Circular dichroism of ANKRA2. In kind it is binding. Particulars: 10 μM ANKRA2, 1-100 μM compound, 25 °C. In outline:
as §1

Assay [2] has as its target T1, gankyrin. In words: Cellular thermal shift assay. In kind it is cell-based. Particulars: HuH6 cells treated at anti-proliferative IC50 for 5 h, 50-65 °C. Put shortly: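 HuH6 cells were exposed to test compound (0.25% DMSO final) or DMSO alone for 5 h, harvested, split into six aliquots and heated at 50, 53, 56, 59, 62 or 65 °C. Lysis was in RIPA with protease/phosphatase inhibitors, 60 min on ice. 15 μg protein was run on reducing SDS-PAGE, transferred to PVDF and probed for gankyrin, with β-actin as reference; HRP secondary and ECL detection.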

Assay [3] has as its system Rb, p53 and gankyrin levels in HuH6 cells. The assay is described as follows: Western blot analysis of TSP levels in HuH6 cells. In kind it is cell-based. Particulars: 48 h. Put shortly:
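HuH6 cells in 10 cm dishes were exposed to varying compound concentrations (0.25% DMSO final) or DMSO only for 48 h. Cells were harvested in cold PBS and lysed in RIPA with protease/phosphatase inhibitors, 60 min on ice. 15 μg protein was resolved under reducing conditions, transferred to PVDF and probed for p53, Rb and gankyrin, with cyclophilin as reference; HRP secondaries, ECL detection. Run in duplicate.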

The next assay relates to HuH6 cells. In words: Cell cycle analysis by flow cytometry in HuH6 cells. Particulars: 3.3 μM, 72 h, vs DMSO. In kind it is cell-based. Put shortly: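 HuH6 cells in 10 cm dishes were exposed to test compound or vehicle (0.25% DMSO final) for 72 h. Cells were harvested in cold PBS, normalized, fixed in 70% ethanol at −20 °C overnight, then stained with PI/RNase for 30 min at 37 °C. DNA content was measured by flow cytometry. Mean ± SD, n = 3; one-way ANOVA, P < 0.05 significant.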

Entries after “also recorded” stand apart in the source; their conditions may differ.

For `COC(=O)c1ccc(C(=O)NCCCNC(=O)c2ccc(C(=O)OC)cc2)cc1` [Compound 10d, Dimethyl 4,4'-((propane-1,3-diylbis(azanediyl))bis(carbonyl))dibenzoate], in the assay on HEK-293 cells, the IC50 is > 50 µM. Besides, the “effect on gankyrin secondary structure / 3D fold (CD spectra)” value at gankyrin [1] was “reduction in secondary structure content; also recorded: significant loss of gankyrin structural integrity”. Also, the “effect on ANKRA2 secondary structure / 3D fold (CD spectra)” value on ANKRA2 is “no changes in secondary structure content; also recorded: no significant global structure change”.

On to `COC(=O)c1ccc(NC(=O)CCC(=O)Nc2ccc(C(=O)OC)cc2)cc1` [Compound 13d, Dimethyl 4,4'-(succinylbis(azanediyl))dibenzoate], for which the IC50 with HEK-293 cells is > 50 µM. For the same compound, at gankyrin [2], the “gankyrin thermal stability (CETSA)” value is “bind and thermally stabilize gankyrin”. In assay [3], the “Rb and p53 levels (western blot)” value is “increase in both Rb and p53 levels”; the “gankyrin levels (western blot)” value is on record as “relatively constant”. Besides, in the assay on HuH6 cells, the “number of cells in the G0-G1 phase” value is “significant increase” and the “number of cells in the S phase” value is on record as “significant decrease”. Besides, the “effect on gankyrin secondary structure / 3D fold (CD spectra)” value on gankyrin [1] is “decline in secondary structure content; also recorded: significant loss of gankyrin structural integrity”. In addition, the “effect on ANKRA2 secondary structure / 3D fold (CD spectra)” value at ANKRA2 is recorded as “no alterations in secondary structure content; also recorded: no significant global structure change”.
